Screening results (PubChem)
SENP7 inh: SENP7 protease inhibitors, primary screen, biochemical, luminescence, uHTS; inhibition, % at 5 µM; 330,000 tested, 1.5% active; recombinant SENP7, Z-RLRGG-aminoluciferin luminescence, 40 min; AID 434973, 2010;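 active means inhibition above about 50% at the single test dose, limit read from the data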
SENP8 block-1: SENP8 protease inhibitors, primary screen, biochemical, luminescence | purified SENP8, Z-RLRGG-aminoluciferin cleavage | inhibition, % at 10 µM | 330,000 tested, 1.2% active; in the data active means inhibition above about 50%
SENP8 block-2: human SENP8 protease inhibitors, primary screen, biochemical, fluorescence, Nedd8 protein substrate, uHTS | Sentrin-specific protease 8 (Homo sapiens), Q96LD8 | recombinant SENP8 | AID 602440, 2012 | inhibition, % at 20 µM | 360,000 tested, 0.64% active; in the data active means inhibition mostly above about 40%, no sharp cut-off; inactive means mostly below about 27%
HSP90 inh: HSP90 inhibitors, primary screen, cell lysate, luminescence; Rabbit reticulocyte lysate, luciferase refolding luminescence, 3 h; Heat shock protein HSP 90 (rabbit reticulocyte lysate; luciferase refolding); 290,000 tested, 0.91% active; AID 1789, 2009; inhibition, % at 5.6 µM;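 active means inhibition above the screen-wide mean plus 3 SD, computed separately per campaign, cut at about 16% in these data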;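 further: inhibitors lower the luminescence because luciferase stays unfolded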
SENP1 FRET inh: human SENP1 catalytic domain inhibitors, primary screen, biochemical, FRET, uHTS. Sentrin-specific protease 1 (Homo sapiens), Q9P0U3. recombinant SENP1 catalytic domain, CyPet-SUMO1-YPet FRET cleavage. inhibition, % at 10 µM. 360,000 tested, 0.21% active. AID 624204, 2012;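 active means inhibition at least 30% at 10 µM, raw YFP signal under a set limit, fluorescence ratio 0.5 to 1.5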
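Test system: hSENP1 catalytic domain, recombinant; Amount: 20 pM final SENP1 enzyme; Medium: Tris pH 8 buffer plus EDTA, NaCl, BME, BSA, NP40, catalase; Schedule: 50 min enzyme reaction, room temperature, light-protected; Technique: FRET fluorescence in CFP and YFP emission channels; Controls: no-enzyme wells low, DMSO-plus-enzyme wells high control.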
SENP6 block: SENP6 protease inhibitors, primary screen, biochemical, luminescence, uHTS; Sentrin-specific protease 6 (Homo sapiens), Q9GZR1; inhibition, % at 10 µM; Recombinant SENP6 catalytic domain, aminoluciferin luminescence; AID 2599, 2010; 330,000 tested, 1.8% active;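 active means inhibition above about 50% at the single tested dose, limit read from the data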
Target sequence (Q9GZR1 628-1112 limits assumed): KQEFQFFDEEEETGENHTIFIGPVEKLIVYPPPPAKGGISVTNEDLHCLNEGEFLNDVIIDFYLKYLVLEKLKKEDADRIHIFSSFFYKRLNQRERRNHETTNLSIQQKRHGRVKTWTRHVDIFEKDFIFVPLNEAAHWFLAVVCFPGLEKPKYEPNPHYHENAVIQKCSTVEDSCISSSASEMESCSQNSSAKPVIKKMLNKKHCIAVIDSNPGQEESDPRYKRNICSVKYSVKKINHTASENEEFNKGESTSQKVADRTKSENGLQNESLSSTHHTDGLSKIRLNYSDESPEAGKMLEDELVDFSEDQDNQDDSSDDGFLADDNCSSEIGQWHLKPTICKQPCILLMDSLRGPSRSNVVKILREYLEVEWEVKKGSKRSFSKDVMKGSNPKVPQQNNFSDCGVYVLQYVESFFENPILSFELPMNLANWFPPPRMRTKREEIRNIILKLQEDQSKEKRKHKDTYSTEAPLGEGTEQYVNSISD
Large screens that a line does not name were inactive. Most compounds without a hit are left out; they make up all but 2.9% or so of the library.

CC1(C)CC(=O)C=C(c2ccc(COC(=O)c3cccc(C(F)(F)F)c3)cc2)C1=O	none (no result: SENP7 inh, SENP8 block-1, HSP90 inh, SENP6 block)
COCCN1C(=O)/C(=C/c2ccc(N3CCCC3)cc2)SC1=S	SENP8 block-2 44
CCOc1[nH]n(-c2ccccc2)c(=O)c1C=Nc1ccc(C)cc1	none
CCCc1cc(N2CCOCC2)n2ncc(-c3ccccc3)c2n1	HSP90 inh 17
O=C(Cc1cccc(NC(=O)C2CCCN(C(=O)C3CCCCC3)C2)c1)Nc1cccc(C(=O)N2CCCCC2)c1 (stereo not given)	none (no result: SENP7 inh, SENP8 block-1, HSP90 inh, SENP6 block)
COc1cc(/C=C2\SC(N)=NC2=O)ccc1O	SENP1 FRET inh 40
Cc1nc(SCC(=O)Nc2nc3ccccc3s2)c(C#N)c(C)c1C	HSP90 inh 68
NCCCC[C@@H](C(=O)N1CCNCC1)n1cc([C@@H](N)CC(N)=O)nn1	none (no result: HSP90 inh)
Cc1c(NC(=O)COc2cccc(Cl)c2Cl)c(=O)n(-c2ccccc2)n1C	none (no result: HSP90 inh)
Cc1ccc2nc(C3CCCCC3)c(Cc3cccc(F)c3)n2c1	none (no result: SENP7 inh, SENP8 block-1, HSP90 inh, SENP6 block)
Cc1ccc(F)c(NC(=O)/C(C#N)=C(\O)c2ccc(C(C)(C)C)cc2)c1	SENP8 block-1 53
COc1ccc(N=Nc2nc(-c3ccccc3)c(-c3ccccc3)[nH]2)cc1	SENP1 FRET inh 37
O=C1c2ccccc2C(=O)c2c(NCCCN(CCO)CCO)cccc21	SENP8 block-2 44
O=C(Cc1csc(N2CCOCC2)n1)N/N=C/c1ccc(O)c(O)c1O	SENP8 block-2 59 (no result: SENP7 inh, SENP8 block-1, SENP6 block)
Cc1cccc(NC(=O)CSCC(=O)NCc2ccco2)c1	none
Cc1ccc(C(=O)N2NC(c3ccc(F)cc3)C3C(=O)N(c4ccc(C)cc4)C(=O)C32)cc1 (stereo not given)	none
CC1=NN(c2ccccc2)C(=O)C1C(=O)c1ccccc1 (stereo not given)	none
CCOC(=O)C1=C(N)OC(CCl)=C(C#N)C1c1ccsc1 (stereo not given)	none
CN(C)S(=O)(=O)Oc1ccc(C(=O)Nc2cccc(C(F)(F)F)c2)cc1	none
Cc1ccc(N2C(=O)c3ccccc3C2O)nc1 (stereo not given)	HSP90 inh 33 (no result: SENP7 inh, SENP8 block-1, SENP8 block-2, SENP1 FRET inh, SENP6 block)
COc1ccc(OC)c(-c2nc3cc4ccccc4cc3nc2-c2ccccc2)c1	none
CC1=CC(=C2C(=O)c3ccccc3C2=O)C=C(C)N1Cc1ccco1	SENP1 FRET inh 37
Cc1ccc(/C=C2\CCC(C3CCCC3)C2=O)cc1 (stereo not given)	SENP7 inh 75, SENP6 block 89
COc1ccc(CCNCc2cc(C)n(-c3ccc(OC)cc3)c2C)cc1	SENP8 block-2 46
O=C(NCc1cccnc1)c1c[nH]c2cc3c(cc2c1=O)OCCO3	HSP90 inh 16
COc1cc(/C=C2/SC(=S)N(c3c(C)n(C)n(-c4ccccc4)c3=O)C2=O)ccc1O	SENP1 FRET inh 46
S=C(NCC1CCCO1)c1ccc(Br)cc1 (stereo not given)	none
Cc1cc(OC(=O)c2ccc(Cl)cc2Cl)c([N+](=O)[O-])c(=O)[nH]1	none
O=C(Cc1nc(=O)c2ccccc2s1)Nc1ccccc1	SENP7 inh 92
CC(C)(C)n1nc2c(c1NC(=O)C1CC(=O)N(c3ccc(Cl)cc3)C1)CS(=O)(=O)C2 (stereo not given)	none
COc1ccc(/C=C2/SC(=S)N(CCC(=O)N3CCN(C)CC3)C2=O)cc1	SENP8 block-2 37
CN1C=CC=C/C1=C1\SC(=S)N(c2ccccc2)C1=O	SENP8 block-2 44
O=C(CCC1CCCCC1)Nc1cccnc1	SENP8 block-2 36
Cn1ncc(Cl)c1C(=O)Nc1nc2ccc(Cl)cc2s1	SENP7 inh 98, SENP6 block 98
CCOc1cc(/C=C2\SC(=S)N(NS(=O)(=O)c3ccc(C)cc3)C2=O)ccc1O	SENP1 FRET inh 83 (no result: HSP90 inh)
O=C(O)CC(C(=O)O)N1C(=O)/C(=C/C=C/c2ccco2)SC1=S (stereo not given)	SENP1 FRET inh 42
O=C(Nc1ccc(-c2cn3ccccc3n2)cc1)c1cccs1	SENP7 inh 52
O=C(NN1C(=O)C2C3c4ccccc4C(c4ccccc43)[C@@H]2C1=O)c1ccccc1 (stereo not given in full)	none
